The values below come from ChEMBL document CHEMBL1152204, “Novel potent and highly selective human A(3) adenosine receptor antagonists belonging to the 4-amido-2-arylpyrazolo[3,4-c]quinoline series: molecular docking analysis and pharmacological studies” (Bioorg Med Chem, 2009).

In assay [1] the target is T1, Adenosine receptor A2b (Homo sapiens) (UniProt P29275).
T1 sequence (whole entry): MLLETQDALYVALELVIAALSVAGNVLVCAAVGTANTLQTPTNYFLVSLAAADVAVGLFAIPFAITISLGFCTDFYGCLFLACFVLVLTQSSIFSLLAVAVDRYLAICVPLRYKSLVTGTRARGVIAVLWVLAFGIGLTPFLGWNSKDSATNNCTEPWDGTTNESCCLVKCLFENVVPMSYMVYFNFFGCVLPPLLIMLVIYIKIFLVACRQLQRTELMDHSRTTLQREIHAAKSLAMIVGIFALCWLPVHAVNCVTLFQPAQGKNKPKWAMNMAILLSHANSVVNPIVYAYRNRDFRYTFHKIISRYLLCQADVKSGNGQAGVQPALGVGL
The assay can be described thus: Antagonist activity at human adenosine A2B receptor expressed in CHO cells assessed as inhibition of NECA-induced cAMP accumulation at 1 uM. The format is functional, cell-based. Put shortly: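 Whole hA2B-CHO cells (1 × 10⁶/assay) in buffered saline, pH 7.4, with 2 IU/ml adenosine deaminase and Ro 20-1724; preincubated 10 min at 37 °C. Stimulated with 200 nM NECA; compound at 1 µM. Stopped with cold 6% TCA, ether-extracted; cAMP by [³H]cAMP competition protein binding; % inhibition reported.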
A general note: Cyclic AMP is a second messenger, typically raised through Gs and lowered through Gi signalling.

The target of assay [2] is Adenosine receptor A2a (Homo sapiens, UniProt P29274). The assay can be described thus: Displacement of [3H]ZM241385 from human adenosine A2A receptor expressed in CHO cells at 1 uM by scintillation counting. The format is cell-based. Put shortly: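 hA2A-CHO membranes (50 µg protein) with 1 nM [³H]ZM241385 in 50 mM Tris-HCl, 10 mM MgCl2, pH 7.4; 60 min at 4 °C; nonspecific binding with 1 µM ZM241385. GF/B filtration. Ki from six to eight concentrations via Cheng–Prusoff; or % inhibition at 1 µM.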
On the technique in general: In a radioligand displacement assay an active substance lowers the binding of a labelled ligand.

The target of assay [3] is T2, Adenosine receptor A3 (Homo sapiens, UniProt P0DMS8).
T2 sequence (P0DMS8 whole entry): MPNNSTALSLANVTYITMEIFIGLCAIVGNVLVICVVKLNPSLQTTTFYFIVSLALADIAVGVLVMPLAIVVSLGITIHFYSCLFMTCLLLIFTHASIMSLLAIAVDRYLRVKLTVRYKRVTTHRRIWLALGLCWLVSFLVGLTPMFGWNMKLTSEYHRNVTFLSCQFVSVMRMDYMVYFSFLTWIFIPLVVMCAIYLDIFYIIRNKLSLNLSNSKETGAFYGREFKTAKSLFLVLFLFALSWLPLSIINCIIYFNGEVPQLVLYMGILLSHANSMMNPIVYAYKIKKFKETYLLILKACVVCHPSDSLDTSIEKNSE
Description: (§1) Displacement of [125I]AB-MECA from human adenosine A3 receptor expressed in CHO cells by scintillation counting. The format is cell-based. Put shortly: (§2)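 hA3-CHO membranes (50 µg protein) with 0.5 nM [125I]AB-MECA in 50 mM Tris-HCl, 10 mM MgCl2, 1 mM EDTA, pH 7.4; six to eight ligand concentrations; 120 min at 4 °C. Nonspecific binding: 1 µM AB-MECA. GF/B filtration. Ki by Cheng–Prusoff, means of four assays in duplicate.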

Assay [4] concerns the target T3, Adenosine receptor A1 (Homo sapiens) (UniProt P30542).
T3 sequence (whole entry): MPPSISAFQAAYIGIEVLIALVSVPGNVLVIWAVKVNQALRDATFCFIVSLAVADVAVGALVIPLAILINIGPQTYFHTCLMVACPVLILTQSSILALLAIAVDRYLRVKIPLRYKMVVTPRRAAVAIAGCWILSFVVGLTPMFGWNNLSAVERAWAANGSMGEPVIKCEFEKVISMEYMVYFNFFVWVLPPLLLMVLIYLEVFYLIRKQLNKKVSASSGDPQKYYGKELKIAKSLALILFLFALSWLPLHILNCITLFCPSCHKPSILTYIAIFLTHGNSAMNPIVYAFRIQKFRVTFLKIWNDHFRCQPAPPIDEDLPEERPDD
Description: Displacement of [3H]DPCPX from human adenosine A1 receptor expressed in CHO cells at 1 uM by scintillation counting. The format is cell-based. The essentials: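 hA1-CHO membranes (50 µg protein) with 1 nM [³H]DPCPX in 50 mM Tris-HCl pH 7.4, 120 min at 25 °C; nonspecific binding with 10 µM CHA. GF/B filtration. Ki from six to eight concentrations via Cheng–Prusoff (four duplicate assays); or % inhibition at 1 µM.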

Assay [5] concerns the target T4, Adenosine receptor A3 (Rattus norvegicus) (UniProt P28647).
T4 sequence (whole entry): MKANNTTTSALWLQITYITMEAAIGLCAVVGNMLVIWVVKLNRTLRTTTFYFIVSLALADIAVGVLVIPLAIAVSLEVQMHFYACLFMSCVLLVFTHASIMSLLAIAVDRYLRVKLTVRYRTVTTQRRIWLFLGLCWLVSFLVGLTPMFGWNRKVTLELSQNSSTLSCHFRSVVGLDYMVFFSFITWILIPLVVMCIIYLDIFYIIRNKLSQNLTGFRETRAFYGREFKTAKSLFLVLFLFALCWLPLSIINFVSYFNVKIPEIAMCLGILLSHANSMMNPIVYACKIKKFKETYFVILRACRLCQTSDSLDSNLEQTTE
The assay can be described thus: Displacement of [125I]AB-MECA from rat adenosine A3 receptor expressed in HEK293 cells at 1 uM by scintillation counting. The format is cell-based. Put shortly:
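rA3-HEK293 membranes (10 µg protein) with 0.5 nM [125I]AB-MECA in Tris-HCl/MgCl2/EDTA buffer pH 7.4; 120 min at 25 °C; GF/B filtration and scintillation counting; percent inhibition at 1 µM test compound.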

The target in assay [6] is T2, Adenosine receptor A3. Description: Antagonist activity at human adenosine A3 receptor expressed in CHO cells assessed as inhibition of CI-IB-MECA-mediated inhibition of cAMP accumulation by competition protein binding assay. The format is functional, cell-based. The essentials:
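hA3-CHO cells (1 × 10⁶/assay) preincubated 10 min at 37 °C in buffered saline pH 7.4 with adenosine deaminase (2 IU/ml) and Ro 20-1724. cAMP inhibited by 100 nM Cl-IB-MECA; antagonist 1 nM–1 µM. TCA stop, ether extraction, cAMP by [³H]cAMP/adrenal binding-protein competition. IC50 as mean of four experiments.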

The target in assay [7] is T5, Adenosine receptor A3 (Homo sapiens) (UniProt P0DMS8).
T5 sequence (whole entry): T2 sequence (P0DMS8 whole entry)
Described as §1. The format is cell-based. To be noted: concentration not given here. On the set-up: concentration or dose not given beside the values. Put shortly: as §2

Chain of Adenosine receptor A2a (P29274 whole entry): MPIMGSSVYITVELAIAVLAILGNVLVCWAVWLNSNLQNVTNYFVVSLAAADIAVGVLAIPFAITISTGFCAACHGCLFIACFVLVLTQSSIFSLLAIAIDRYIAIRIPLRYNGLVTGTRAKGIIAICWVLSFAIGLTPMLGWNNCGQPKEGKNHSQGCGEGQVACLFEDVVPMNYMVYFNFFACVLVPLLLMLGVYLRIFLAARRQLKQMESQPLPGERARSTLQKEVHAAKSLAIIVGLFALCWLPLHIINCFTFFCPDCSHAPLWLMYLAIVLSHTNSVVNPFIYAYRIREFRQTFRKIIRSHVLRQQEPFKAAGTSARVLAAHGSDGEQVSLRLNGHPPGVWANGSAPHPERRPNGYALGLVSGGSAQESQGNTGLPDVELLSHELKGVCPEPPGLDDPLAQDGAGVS

In general, inhibition refers to the share of the control response that was lost under treatment. The term Ki denotes a measure of affinity in units of concentration, obtained from inhibition or displacement. As for `O=C(Nc1nc2ccccc2c2cn(-c3ccccc3)nc12)c1ccncn1`, the inhibition was found to be 3% in assay [1], 6% in assay [2] and 9% in assay [4]. In assay [3], this molecule had a Ki of 0.21 µM.
For orientation: IC50 means the concentration needed to halve the response being measured. Regarding `O=C(Nc1nc2ccccc2c2cn(-c3ccccc3)nc12)c1ccco1`, the inhibition came out at 29% in assay [5], 3% in assay [1], 20% in assay [2] and 34% in assay [4]. This molecule displayed a Ki in assay [3] of 0.0034 µM. The IC50 in assay [6] came out at 0.021 µM.
As for `O=C(c1ccccc1)N(C(=O)c1ccccc1)c1nc2ccccc2c2cn(-c3ccccc3)nc12`, the inhibition in assay [2] and in assay [4] was 0% in each case.
With `Nc1nc2ccccc2c2cn(-c3cccc(C(F)(F)F)c3)nc12`, the inhibition in assay [1] is 4%; in assay [2] it was 7%; in assay [7], 30%; in assay [4] it was 6%.
As to `O=c1[nH]c2ccccc2c2cn(-c3ccc(C(F)(F)F)cc3)nc12`, the inhibition in assay [1] is 5%; in assay [2], 10%; in assay [4], 6%. The molecule also came in with an inhibitory constant (Ki) in assay [3] of 0.48 µM.
As for `O=C(Nc1nc2ccccc2c2cn(-c3ccccc3)nc12)c1ccncc1`, the inhibition in assay [5] stood at 26%; in assay [1], 1%; in assay [2], 1%; in assay [4] it was 8%. Affinity in assay [3] was put at a Ki of 0.005 µM. For the same molecule, the IC50 in assay [6] is 0.041 µM.
`O=C(Nc1nc2ccccc2c2cn(-c3ccc(Cl)cc3)nc12)c1ccncc1`: the inhibition in assay [5] turned out to be 21%; in assay [1] it was 3%; in assay [2], 2%; in assay [4], 4%. For the same molecule, the affinity in assay [3] corresponds to a Ki of 0.0247 µM. The 50% inhibitory concentration (IC50) in assay [6] worked out at 0.145 µM.
In the case of `Cc1cccc(C(=O)Nc2nc3ccccc3c3cn(-c4ccccc4)nc23)c1`, the inhibition in assay [5] was 5%; in assay [1], 35%; in assay [2], 1%; in assay [4] it was 20%. The same molecule yielded a Ki in assay [3] of 0.0063 µM. In assay [6], the IC50 is 0.026 µM.
As to `O=C(c1cccc(C(F)(F)F)c1)N(C(=O)c1cccc(C(F)(F)F)c1)c1nc2ccccc2c2cn(-c3ccccc3)nc12`, the inhibition amounted to 6% in assay [1], 3% in assay [2], 24% in assay [7] and 4% in assay [4].
On to `O=C(Nc1nc2ccccc2c2cn(-c3ccccc3)nc12)c1ccsc1`, for which the inhibition in assay [1] amounted to 2%; in assay [2] it was 2%; in assay [4] it was 1%. The same molecule displayed a Ki in assay [3] of 0.04 µM.
Turning to `O=C(Nc1nc2ccccc2c2cn(-c3ccccc3)nc12)c1cccc(C(F)(F)F)c1`, the inhibition was determined as 2% in assay [1], 1% in assay [2] and 23% in assay [4]. Further, in assay [3], the Ki is 0.06 µM.
Take `O=C(Nc1nc2ccccc2c2cn(-c3ccccc3)nc12)c1cccnc1`: the inhibition in assay [5] was determined as 27%; in assay [1], 1%; in assay [2], 1%; in assay [4], 26%. In assay [3], this molecule showed a Ki of 0.0105 µM. For the same molecule, the IC50 in assay [6] was 0.076 µM.
With `O=C(Nc1nc2ccccc2c2cn(-c3ccccc3)nc12)c1ccccn1`, the inhibition was 23% in assay [5], 15% in assay [1], 9% in assay [2] and 3% in assay [4]. For the same molecule, the Ki in assay [3] came to 0.0155 µM. The IC50 in assay [6] amounted to 0.107 µM.
Take `O=C(Nc1nc2ccccc2c2cn(-c3ccccc3)nc12)c1ccoc1`: the inhibition in assay [1] was 5%; in assay [2] it was 2%; in assay [4] it was 9%. The molecule also registered a Ki in assay [3] of 0.05 µM.
On the same counts, the results for `O=C(Nc1nc2ccccc2c2cn(-c3cccc(C(F)(F)F)c3)nc12)c1ccccc1` are 3%, 1%, 13% and 0.052 µM.
In the same order, the values of `O=C(Nc1nc2ccccc2c2cn(-c3ccccc3)nc12)c1ncccn1` are 1%, 2%, 6% and 0.945 µM.
With `O=C(Nc1nc2ccccc2c2cn(-c3ccc(Cl)cc3)nc12)c1ccco1`, the inhibition is 11% in assay [5], 2% in assay [1], 1% in assay [2] and 17% in assay [4]. Also, the affinity in assay [3], expressed as Ki, was 0.0115 µM. The IC50 in assay [6] turned out to be 0.083 µM.
In the case of `O=C(Nc1nc2ccccc2c2cn(-c3ccc(C(F)(F)F)cc3)nc12)c1ccccc1`, the inhibition in assay [1] turned out to be 3%; in assay [2], 1%; in assay [4], 10%. The same molecule showed an inhibition constant Ki in assay [3] of 0.14 µM.
As for `O=C(Nc1nc2ccccc2c2cn(-c3ccccc3)nc12)c1cscn1`, the figures for the inhibition in assay [1], in assay [2] and in assay [4] were 2%, 1% and 12%, respectively. The Ki in assay [3] worked out at 0.06 µM.
In the same order, the values of `O=C(Nc1nc2ccccc2c2cn(-c3ccccc3)nc12)c1cccs1` are 6%, 1%, 45% and 0.05 µM.
With `O=C(Nc1nc2ccccc2c2cn(-c3ccccc3)nc12)c1ccccc1`, the inhibition in assay [2] and in assay [4] was 0% in each case. Further, the affinity in assay [3], expressed as Ki, was 0.002 µM.
On to `O=C(Nc1nc2ccccc2c2cn(-c3ccccc3)nc12)c1cnccn1`, for which the inhibition in assay [1] came to 2%; in assay [2] it was 6%; in assay [4], 6%. Moreover, the Ki in assay [3] amounted to 0.065 µM.
For `O=C(Nc1nc2ccccc2c2cn(-c3ccccc3)nc12)c1ccc(C(F)(F)F)cc1`, the values for the inhibition in assay [1], in assay [2] and in assay [4] were 4%, 3% and 10%, respectively. In assay [3], this molecule returned a Ki of 0.415 µM.
As for `Cc1ccc(-n2cc3c(n2)c(NC(=O)c2ccccc2)nc2ccccc23)cc1`, in assay [2], the inhibition is 26%.
With `Cc1ccc(C(=O)Nc2nc3ccccc3c3cn(-c4ccccc4)nc23)cc1`, the inhibition in assay [5] was found to be 7%; in assay [1] it was 38%; in assay [2], 1%; in assay [4] it was 6%. Besides, the affinity in assay [3], expressed as Ki, was 0.0115 µM. For the same molecule, the IC50 in assay [6] came out at 0.054 µM.
